According to article PMC4618641 (Pharmacology Research & Perspectives, 2015):
Entries after “also recorded” stand apart in the source; their conditions may differ.

Tests used:
[1] = test system: DU145 human prostate cancer cells; assay: MTT cell viability assay, chemotherapeutics on naïve DU145; type: cell-based
In short: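 DU145 in RPMI-1640 with 10% FBS, seeded at 2 × 10^4 cells/mL, then after 48 h given a paclitaxel (or doxorubicin) range from 400X DMSO dilutions for 48 h. PBS rinse, fresh medium 24 h, then MTT 4 h; formazan dissolved in DMSO, read at 570 minus 720 nm. Survival relative to DMSO controls (n = 12/plate); ≥9 replicates from ≥3 experiments.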

DU145TXR cells [2] = assay: MTT cell viability assay, chemotherapeutics on multidrug-resistant DU145TXR; type: cell-based, human
DU145TXR cells [3] = assay: Potentiation assay; type: cell-based, human; settings: 10 nmol/L - 25 μmol/L inhibitor, 48 h
In short: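 Paclitaxel-selected DU145TXR (maintained in 10 nmol/L paclitaxel) seeded, then after 48 h co-treated 48 h with 500 nmol/L paclitaxel plus inhibitor at 10 nmol/L–25 μmol/L (400X DMSO solutions), triplicate wells; parallel run without paclitaxel. MTT read at 570 minus 720 nm. Survival relative to DMSO-treated wells without inhibitor; ≥6 replicates from ≥2 experiments. PC50 from a four-parameter variable-slope fit.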

DU145TXR cells [4] = assay: Dose-dependent sensitization to paclitaxel; type: cell-based, human; settings: for Synergy with paclitaxel (isobologram): DU145TXR, 5, 10, 25 μmol/L compound
DU145TXR cells [5] = assay: Reversal of resistance to doxorubicin; type: cell-based, human; settings: 25 μmol/L compound, data not shown
HFL1 cells = assay: Intrinsic cytotoxicity assay; type: cell-based, human; settings: for Decrease in cell viability: HFL1, 25 μmol/L compound, not shown; for IC50: Homo sapiens, HFL1, 48 h, read-out: IC50 (compound alone, estimated)
In short: (§1)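 Cells seeded at 2 × 10^4 cells/mL, grown 48 h, then exposed 48 h to test compound at 0.05–50 μmol/L from 200X DMSO solutions, with DMSO controls (n = 12/plate). PBS rinse, then fresh medium for 24 h and MTT for 4 h; A570 minus A720, blank subtracted. Survival is relative to DMSO; ≥6 replicates, ≥2 experiments. IC50 from a four-parameter fit constrained 0–100. HFL1 grown in F-12K on collagen-treated surfaces.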

DU145 cells = assay: Intrinsic cytotoxicity assay; type: cell-based, human; settings: for IC50: Homo sapiens, DU-145, 48 h, read-out: IC50 (compound alone, estimated)
In short: as §1

DU145TXR cells [6] = assay: Intrinsic cytotoxicity assay; type: cell-based, human; settings: for IC50: Homo sapiens, 48 h, read-out: IC50 (compound alone, estimated)
In short: as §1

P-gp [7] = settings: in the presence of the transport substrate verapamil; ref Brewer et al. [2014]; cited from earlier work
P-gp [8] = settings: ref Brewer et al. [2014]; cited from earlier work

Compound | Effect on sensitivity of DU145TXR to 500 nmol/L paclitaxel (DU145TXR cells [3]) | Synergy with paclitaxel (isobologram) (DU145TXR cells [4]) | Resensitization to doxorubicin (DU145TXR cells [5]) | Decrease in cell viability (HFL1 cells) | IC50 (HFL1 cells) | IC50 (DU145 cells) | IC50 (DU145TXR cells [6]) | Inhibition of verapamil-stimulated ATP hydrolysis (P-gp [7]) | Effect on nucleotide binding (ESR, SL-ATP) (P-gp [8]) | also measured
CC(=O)O[C@H]1C(=O)[C@@]2(C)[C@H]([C@H](OC(=O)c3ccccc3)[C@]3(O)C[C@H](OC(=O)[C@H](O)[C@@H](NC(=O)c4ccccc4)c4ccccc4)C(C)=C1C3(C)C)[C@]1(OC(C)=O)CO[C@@H]1C[C@@H]2O [Paclitaxel, paclitaxel] | – | – | – | – | – | – | – | – | – | Survival at 500 nmol/L paclitaxel [1]: < 10%; Survival at 500 nmol/L paclitaxel (DU145TXR cells [2]; DU145TXR): > 85%; IC50 (DU145TXR cells [2]; read-out: IC50 of chemotherapeutic alone, DU145TXR, 48 h incubation, MTT): 3.76 µM
CCC(C(=O)N1CCN(c2ccc(OC)cc2)CC1)n1nc(C)c2sc3ccccc3c2c1=O (centres unmarked) [Compound 34, 2-[1-[4-(4-methoxyphenyl)piperazin-1-yl]-1-oxobutan-2-yl]-4-methyl-[1]benzothiolo[2,3-d]pyridazin-1-one] | strongly affected the sensitivity | strong synergistic effect | resensitized the MDR prostate cancer cells to doxorubicin to levels that are comparable with the naïve DU145 cell line | 23% | 133 µM | 44 µM | 412 µM | inhibit ATP hydrolysis | directly interfered with nucleotide binding | –
COc1ccc(CCN(C)CCCC(C#N)(c2ccc(OC)c(OC)c2)C(C)C)cc1OC (centres unmarked) [Verapamil, verapamil, reference compound] | – | – | – | – | – | 75 µM | 207 µM | – | – | –
CCOC(=O)C1(CCCc2ccccc2)CCCN(C(=O)c2ccc3c(c2)OCO3)C1 (centres unmarked) [Compound 45, ethyl 1-(1,3-benzodioxole-5-carbonyl)-3-(3-phenylpropyl)piperidine-3-carboxylate] | strongly affected the sensitivity | strong synergistic effect | resensitized the MDR prostate cancer cells to doxorubicin to levels that are comparable with the naïve DU145 cell line | 13% | 62 µM | 41 µM | 107 µM | inhibit ATP hydrolysis | directly interfered with nucleotide binding | Cells killed (DU145 cells; DU145, 25 μmol/L compound, not shown): 31%; Cells killed (DU145TXR cells [6]; DU145TXR, 25 μmol/L compound, not shown): 36%
COC(=O)c1ccc(C(c2c(O)oc3ccccc3c2=O)c2c(O)oc3ccccc3c2=O)cc1 [Compound 19, methyl 4-[bis(2-hydroxy-4-oxochromen-3-yl)methyl]benzoate] | no apparent effect | – | – | – | – | 99 µM | – | inhibit ATP hydrolysis | directly interfered with nucleotide binding | Effect on sensitivity of DU145TXR to 500 nmol/L paclitaxel (DU145TXR cells [3]; listed as compound 19): no effect on the toxicity of paclitaxel; Effect on cell viability in sensitization experiments (DU145TXR cells [4]; DU145TXR, paclitaxel, 5, 10, 25 μmol/L compound): did not show any effect on cell viability
COc1cccc2c1C(=O)c1c(O)c3c(c(O)c1C2=O)C[C@@](O)(C(=O)CO)C[C@@H]3O[C@H]1C[C@H](N)[C@H](O)[C@H](C)O1 [doxorubicin] | – | – | – | – | – | – | – | – | – | Fold resistance (IC50 DU145TXR / IC50 DU145) (DU145TXR cells [2]; DU145TXR compared to DU145): over eightfold; also recorded: about eightfold
Cc1cc(C)c(-c2cc(NC(=O)CSc3n[nH]c(C4CC4)n3)n(-c3ccccc3)n2)cc1C [Compound 29, 2-[(5-cyclopropyl-1H-1,2,4-triazol-3-yl)sulfanyl]-N-[2-phenyl-5-(2,4,5-trimethylphenyl)pyrazol-3-yl]acetamide] | strongly affected the sensitivity | strong synergistic effect | resensitized the MDR prostate cancer cells to doxorubicin to levels that are comparable with the naïve DU145 cell line | 35% | 42 µM | 34 µM | 39 µM | inhibit ATP hydrolysis | did not affect nucleotide-binding characteristics | –
